According to ChEMBL document CHEMBL1145315, “Synthesis and hypoxic-cytotoxic activity of some 3-amino-1,2,4-benzotriazine-1,4-dioxide derivatives” (Bioorg Med Chem Lett, 2006):
Active and inactive are the calls of the source. No cut-off for these calls is given here.

Assays:
[1] = system: HL-60; assay: Ratio of cytotoxicity against human HL60 cells in normoxia to hypoxia after 48 hrs; type: functional, cell-based; details: HL-60, 48 h
[2] = system: K562; assay: Cytotoxicity against human K562 cells after 48 hrs by MTT assay; type: functional, cell-based; details: K562, 48 h
Outline: (§1)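 Cells were exposed in hypoxia for 48 h with tirapazamine as the reference drug. Growth was read by MTT assay and IC50 was calculated by the LOGIT method.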

[3] = system: HL-60; assay: Cytotoxicity against human HL60 cells in hypoxia after 48 hrs; type: functional, cell-based; details: HL-60, 48 h
Outline: (§2)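 Cells were exposed for 48 h in either normoxia or hypoxia. IC50 was determined separately under each oxygen condition.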

[4] = system: MOLT-4; assay: Cytotoxicity against human Molt4 cells after 48 hrs by MTT assay; type: functional, cell-based; details: MOLT-4, 48 h; outline: as §1
[5] = system: HL-60; assay: Cytotoxicity against human HL60 cells after 48 hrs by MTT assay; type: functional, cell-based; details: HL-60, 48 h; outline: as §1
[6] = system: MOLT-4; assay: Increase in p53 level in human Molt4 cells in hypoxia after 24 hrs at 2 uM; type: functional, cell-based
Outline: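 Cells were exposed to 2.0 μM compound for 24 h in hypoxia, and p53 protein was measured by Western blot. The experiment was repeated three times.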

[7] = system: MOLT-4; assay: Induction of apoptosis in human Molt4 cells after 24 hrs at 2 uM; type: functional
Outline: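 Cells were cultured in complete medium under 3% O2 with 2.0 μM compound for 24 h, alongside an untreated control. Lysed nuclei were stained with propidium iodide, and DNA content was analysed by flow cytometry on 20,000 events per test, scoring the apoptotic fraction. The experiment was done three times.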

[8] = system: MOLT-4; assay: Reduction of mitochondrial membrane potential in human Molt4 cells after 12 hrs at 2 uM; type: functional, cell-based
Outline: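 Cells were treated with 2.0 μM compound for 12 h in hypoxia and then stained with JC-1. Flow cytometry read depolarization as a rise in the green:red fluorescence ratio. Values are means ± SD from three separate experiments, each run in triplicate.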

[9] = system: HL-60; assay: Cytotoxicity against human HL60 cells in normoxia after 48 hrs; type: functional, cell-based; details: HL-60, 48 h; outline: as §2
[10] = system: MOLT-4; assay: Cytotoxicity against human Molt4 cells in normoxia after 48 hrs; type: functional, cell-based; details: MOLT-4, 48 h; outline: as §2
[11] = system: MOLT-4; assay: Cytotoxicity against human Molt4 cells in hypoxia after 48 hrs; type: functional, cell-based; details: MOLT-4, 48 h; outline: as §2
[12] = system: MOLT-4; assay: Ratio of cytotoxicity against human Molt4 cells in normoxia to hypoxia after 48 hrs; type: functional, cell-based; details: MOLT-4, 48 h
[13] = system: HepG2; assay: Cytotoxicity against human HepG2 cells after 48 hrs by MTT assay; type: functional, cell-based; details: HepG2, 48 h; outline: as §1
[14] = system: PC-3; assay: Cytotoxicity against human PC3 cells after 48 hrs by MTT assay; type: functional, cell-based; details: PC-3, 48 h; outline: as §1

In the case of `[O-][n+]1nc(NCc2ccccc2)[n+]([O-])c2ccccc21`, the IC50 ratio [1] is reported as 2.53, the IC50 [2] is reported as 1.9 µM and the IC50 [3] is reported as 2.5 µM. The IC50 [4] was 2.2 µM, the IC50 [5] was 2.5 µM and the Activity [6] was “Active”. The Activity [7] was 33%, the Activity [8] was “Active” and the IC50 [9] was 6.3 µM. It also gave an IC50 [10] of 8.1 µM, an IC50 [11] of 2.2 µM and an IC50 ratio [12] of 3.68. It also gave an IC50 [13] of 8.2 µM and an IC50 [14] of 10.7 µM.
`CCNc1n[n+]([O-])c2ccccc2[n+]1[O-]` showed an IC50 [2] of 4.5 µM, an IC50 [4] of 3.3 µM and an IC50 [5] of 9 µM. The IC50 [13] was 13.5 µM and the IC50 [14] was 13.3 µM.
With `[O-][n+]1nc(N2CCOCC2)[n+]([O-])c2ccccc21` the IC50 [2] was > 47 µM, the IC50 [4] was > 16.1 µM and the IC50 [5] was > 60 µM. For the same compound, the IC50 [13] was > 95 µM and the IC50 [14] was > 95 µM.
`[O-][n+]1nc(NCc2ccccc2Cl)[n+]([O-])c2ccccc21` was tested, and the IC50 [2] was 2.2 µM, the IC50 [4] was 2.3 µM and the IC50 [5] was 5.8 µM. It also gave an IC50 [13] of 9.7 µM and an IC50 [14] of 10.6 µM.
`O=[N+]([O-])c1ccc(CNc2n[n+]([O-])c3ccccc3[n+]2[O-])cc1` showed an IC50 ratio [1] of 4.29, an IC50 [2] of 3.1 µM and an IC50 [3] of 1.4 µM. The IC50 [4] was 0.8 µM, the IC50 [5] was 1.4 µM and the IC50 [9] was 6 µM. The IC50 [10] was 5 µM, the IC50 [11] was 0.8 µM and the IC50 ratio [12] was 6.25. The IC50 [13] was 7.7 µM and the IC50 [14] was 7.4 µM.
`Cc1ccc(Nc2n[n+]([O-])c3ccccc3[n+]2[O-])cc1` was tested, and the IC50 [2] was 2.5 µM, the IC50 [4] was 1.1 µM and the IC50 [5] was 1.5 µM. For the same compound, the IC50 [13] was 10.6 µM and the IC50 [14] was 10.3 µM.
In the case of `[O-][n+]1nc(Nc2ccccc2)[n+]([O-])c2ccccc21`, the IC50 [2] is reported as 2.4 µM, the IC50 [4] is reported as 1.4 µM and the IC50 [5] is reported as 2.9 µM. It also gave an IC50 [13] of 15 µM and an IC50 [14] of 17 µM.
Compound `Nc1ccccc1Nc1n[n+]([O-])c2ccccc2[n+]1[O-]` has an IC50 [2] of 10.6 µM, an IC50 [4] of 2.3 µM and an IC50 [5] of 8.3 µM. It also gave an IC50 [13] of 17.4 µM and an IC50 [14] of 16.1 µM.
`COc1ccc(Nc2n[n+]([O-])c3ccccc3[n+]2[O-])cc1` gave an IC50 ratio [1] of 7.56, an IC50 [2] of 2.9 µM and an IC50 [3] of 0.9 µM. For the same compound, the IC50 [4] was 0.6 µM, the IC50 [5] was 0.9 µM and the Activity [6] was “Active”. The Activity [7] was 45%, the Activity [8] was “Active” and the IC50 [9] was 6.8 µM. For the same compound, the IC50 [10] was 5.2 µM, the IC50 [11] was 0.6 µM and the IC50 ratio [12] was 8.67. The IC50 [13] was 10.1 µM and the IC50 [14] was 12 µM.
In the case of `CCCCCCCCNc1n[n+]([O-])c2ccccc2[n+]1[O-]`, the IC50 [2] is reported as 4.7 µM, the IC50 [4] is reported as 4.9 µM and the IC50 [5] is reported as 7.2 µM. For the same compound, the IC50 [13] was 17.4 µM and the IC50 [14] was 18.2 µM.
With `Nc1n[n+]([O-])c2ccccc2[n+]1[O-]` [TIRAPAZAMINE] the IC50 ratio [1] was 2.31, the IC50 [2] was 5.2 µM and the IC50 [3] was 7 µM. For the same compound, the IC50 [4] was 4.6 µM, the IC50 [5] was 7 µM and the Activity [6] was “Active”. For the same compound, the Activity [7] was 11%, the Activity [8] was “Active” and the IC50 [9] was 16.1 µM. It also gave an IC50 [10] of 15.8 µM, an IC50 [11] of 4.6 µM and an IC50 ratio [12] of 3.43. For the same compound, the IC50 [13] was 19.1 µM and the IC50 [14] was 22.3 µM.
`C=CCNc1n[n+]([O-])c2ccccc2[n+]1[O-]` gave an IC50 [2] of 11.2 µM, an IC50 [4] of 3 µM and an IC50 [5] of 25.8 µM. The IC50 [13] was > 56 µM and the IC50 [14] was > 56 µM.
`[O-][n+]1nc(NCCO)[n+]([O-])c2ccccc21` gave an IC50 [2] of 3.7 µM, an IC50 [4] of 2.6 µM and an IC50 [5] of 10.7 µM. The IC50 [13] was 23.2 µM and the IC50 [14] was 22.4 µM.
`CCN(CC)c1n[n+]([O-])c2ccccc2[n+]1[O-]` was tested, and the IC50 [2] was > 55 µM, the IC50 [4] was > 17.6 µM and the IC50 [5] was > 49 µM. The IC50 [13] was > 107 µM and the IC50 [14] was > 107 µM.
With `[O-][n+]1nc(NC2CCCCC2)[n+]([O-])c2ccccc21` the IC50 [2] was 2.6 µM, the IC50 [4] was 1.3 µM and the IC50 [5] was 2.5 µM. It also gave an IC50 [13] of 9.5 µM and an IC50 [14] of 10.5 µM.
`[O-][n+]1nc(NC2CC2)[n+]([O-])c2ccccc21` gave an IC50 [2] of 6.6 µM, an IC50 [4] of 1.9 µM and an IC50 [5] of 3.6 µM. It also gave an IC50 [13] of 13.3 µM and an IC50 [14] of 15.9 µM.
